Experimental findings from PubChem BioAssay AID588478 (ICCB-Longwood Screening Facility, Harvard Medical School, 2011) are described below.

Values joined by “and” are separate entries in the source; they are usually repeats but may differ in a detail not shown here. Equal values may be shown once. Screen size: about 330,000 compounds; about 1,100 (0.33%) were called active. This is one part of a sample in which actives are shown more often than they occur. Values without a mark were called inactive.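 How the source made its calls: active means mean inhibition over replicate wells above about 20% (limit read from the data); inactive means the rest.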

What is called inhibition is the relative decrease from the control value, in per cent.

Sequence of Ubiquitin carboxyl-terminal hydrolase isozyme L5 (Homo sapiens) (Q9Y5K5 whole entry, looked up): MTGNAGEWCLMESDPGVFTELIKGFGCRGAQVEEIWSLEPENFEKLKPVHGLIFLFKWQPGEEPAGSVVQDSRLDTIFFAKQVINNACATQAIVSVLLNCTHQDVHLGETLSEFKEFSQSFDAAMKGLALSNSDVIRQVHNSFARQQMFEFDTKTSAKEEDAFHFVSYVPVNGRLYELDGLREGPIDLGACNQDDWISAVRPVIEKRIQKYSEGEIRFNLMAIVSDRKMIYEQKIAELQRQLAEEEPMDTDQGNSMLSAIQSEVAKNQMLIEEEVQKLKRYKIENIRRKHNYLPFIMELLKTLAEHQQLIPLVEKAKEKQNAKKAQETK

The test has as its target Ubiquitin carboxyl-terminal hydrolase isozyme L5 (Homo sapiens) (UniProt Q9Y5K5). Briefly: proteasome-bound UCH37 DUB activity blockers – biochemical, Ub-AMC cleavage, fluorescence, primary screen (AID 588478).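 Further: 0% = compound-free wells with enzyme and 100% = wells lacking proteasome.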 The conditions noted are these: purified proteasome/UCH37, Ub-AMC cleavage fluorescence; active compounds read high; concentration not given here. In a few lines: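 assay system = human UCH37 enzyme supplied as purified proteasome complex | amount = proteasome at 0.15 nM in the dispensed enzyme solution | schedule = 30 min compound-proteasome preincubation then 25 min substrate reaction, room temperature | measured by = fluorescence, ex 355 nm, em 460 nm | benchmarks = no-proteasome wells (full inhibition) and compound-free wells (no inhibition)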
For the compound `Cc1ccc(NC(=O)Nc2cccnc2)cc1`, the inhibition was 0.429%.

For the compound `CCOC(=O)N1CCN(C(=O)Cc2ccc(-n3c(=S)[nH]c4ccccc4c3=O)cc2)CC1`, the inhibition was 2.68%.

For `COc1ccc(C=NNC(=O)CSc2ccccn2)cc1OC`, the inhibition was 5.41%.

On to `CCSc1nc(C)nc2c1oc1ccccc12`, for which the inhibition is 22.4% (active).

Consider `C/C(C=NNC(=O)c1ccc2nc[nH]c2c1)=C/c1ccccc1`, for which the inhibition was 5.71%.

Take `CCNC(=S)N=C(N)Nc1nc(C)c2cc(C)ccc2n1`: the inhibition is 6.4%.

For the compound `N#Cc1ccc(OCC(=O)NN=C2CC(c3ccccc3)Oc3ccccc32)cc1` (stereo not given), the inhibition was 6.87%.

Take `O=C(Cc1cccs1)NN=Cc1ccc(O)cc1`: the inhibition was 1.44%.

Regarding `CC(Oc1ccc(Cl)cc1)C(=O)NN=Cc1ccsc1` (stereo not given), the inhibition is 0.279%.

Consider `CC(OC(=O)c1ccc(Cl)cc1O)C(=O)NCCC1=CCCCC1` (stereo not given), for which the inhibition was -2.32%.

With `O=C(CN(Cc1ccccc1)S(=O)(=O)c1ccc2c(c1)OCCO2)NN=Cc1cccc(Br)c1`, the inhibition was 0.583%.

On to `O=C(c1ccc(-n2cnnn2)cc1)N1CCN(C(c2ccccc2)c2ccccc2)CC1`, for which the inhibition is 26.6% (active).

For the compound `CCOC(=O)c1cccc(NC(=O)CCn2nnc3ccccc32)c1`, the inhibition was 0.741%.

Turning to `Cc1cnc(NC(=O)C2CCCC2)s1`, the inhibition was 31% (active).

Consider `Cc1cnc(NC(=O)c2ccccn2)s1`, for which the inhibition was 2.76%.

As for `CCCS(=O)(=O)N1CCC(C(=O)NCCCN(C)Cc2ccccc2)CC1`, the inhibition was -3.1%.

Consider `COc1cc(C=NN(C)C)ccc1OC(=O)c1cccs1`, for which the inhibition was 0.992%.

As for `COc1nc(N(C)C)nc(N2CC(=O)N(CCNS(=O)(=O)c3ccc(C)cc3)C2=N)n1`, the inhibition is -1.6%.

Turning to `COc1ccc(C=NNC(=O)CSCC(=O)Nc2ccccc2)cc1`, the inhibition was 2.55%.

Regarding `O=C(OCC(=O)N1CCN(c2ccccc2)CC1)c1ccc([N+](=O)[O-])s1`, the inhibition is 61.3% (active).

Take `COc1cc(C=Nn2c(C)nc3ccccc3c2=O)ccc1O`: the inhibition is 12.2%.

Turning to `COc1ccc(C2/C(=C(/O)c3ccccc3)C(=O)C(=O)N2c2ncccn2)cc1OC` (stereo not given), the inhibition is 7.11%.

Take `Cc1cc(C)c(COc2ccc(C=Nn3c(C)n[nH]c3=S)cc2)c(C)c1`: the inhibition is 2.64%.

On to `Cc1ccc(N2C(=O)CC(Sc3ncn[nH]3)C2=O)cc1` (stereo not given), for which the inhibition is 5.88%.

For `Cc1[nH]c2ccccc2c1C=NNC(=O)CCC(=O)NCc1ccccc1`, the inhibition was 2.82%.

On to `C#CCOCCOCCOCCNc1nc(N2CCN(C(=O)[C@H](C(C)C)n3cc(CCO)nn3)CC2)nc(N2CCN(C(=O)[C@H]([C@@H](C)CC)n3cc(CCCN=C(N)N)nn3)CC2)n1`, for which the inhibition is 34.8% (active).

`Cc1ccc(S(=O)(=O)/N=S(\C)C(C)C)cc1` (stereo not given): the inhibition was 0.621%.

Take `CN(C)/C=C(\C#N)C(=O)NN=Cc1ccccc1`: the inhibition is 6.55%.

Consider `O=C(NC1CCCC1)C(c1ccco1)N(C(=O)c1ccco1)c1ccc(F)cc1` (stereo not given), for which the inhibition is 1.87%.

Regarding `Cc1nnsc1C(=O)NN=Cc1ccccc1Cl`, the inhibition was 2.87%.

Turning to `Cc1cc(C)n2nc(C(=O)NN=Cc3cccc(Cl)c3)nc2n1`, the inhibition was 4.88%.

On to `CCOC(=O)c1ccccc1OC(=O)Oc1ccccc1C(=O)OCC`, for which the inhibition was 2.7%.

Consider `O=C1C(Cl)=C(N2CCOCC2)C(=O)N1c1ccccc1`, for which the inhibition was 3.48%.

Regarding `Nc1c(Cl)cc(-c2csc(N3CCCC3c3nc4cc(Cl)c(Cl)cc4n3CCOCCO)n2)cc1Cl` (stereo not given), the inhibition was 28% (active).

For `COc1ccc(C=NNc2nncn2N)cc1Br`, the inhibition is 14.1%.

`Cc1cc(C)nc(SCC(=O)N(C)C)n1`: the inhibition is 4.9%.

As for `Cc1ccc(C=NNC(=O)CNC(=O)COc2ccccc2)o1`, the inhibition is 6.97%.

Turning to `Cn1cc([N+](=O)[O-])c(C(=O)NN=Cc2ccc([N+](=O)[O-])cc2)n1`, the inhibition is 11.9%.

On to `CC(=NNC(=O)c1cccs1)c1ccc(NC(=O)COc2ccc(Cl)cc2)cc1`, for which the inhibition is -42%.

With `O=C(NN=C/C(Br)=C/c1ccccc1)NC1CCCCC1`, the inhibition was 4.04%.

With `C(=NNc1nc(-c2ccccc2)cs1)c1cccs1`, the inhibition was -0.256%.

Regarding `O=C(NN=Cc1sc(N2CCCCC2)nc1-c1cccs1)C1CC1`, the inhibition was -4.87%.

For the compound `COc1ccc(C(C)=NNC(=O)CN(c2ccc(OC)cc2)S(=O)(=O)c2ccccc2)cc1`, the inhibition is 3.13%.

Regarding `CC(C)[C@H](NC(=O)OCc1ccccc1)C(=O)OCc1ccccc1`, the inhibition is 0.329%.

For the compound `CCN1C[C@@H]2[C@@H]3C(=O)N(Cc4ccccc4)C(=O)[C@@H]3[C@](Cc3ccccc3)(C(=O)OC)N2C1=NC1CCCCC1`, the inhibition is -0.224%.

For `CC(CC(=O)Nc1ccc(Cl)cc1Cl)=NNC(=O)c1ccncc1`, the inhibition is 0.597%.

For `O=C(NN=Cc1ccc(O)cc1)c1csc2ccccc12`, the inhibition was 3.7%.

On to `COc1cccc(C=NNc2cc(-n3nc(C)cc3-c3ccccc3)ncn2)c1O`, for which the inhibition is 3.24%.

As to `CCCOc1ccc(-c2c(C(=O)NN=Cc3ccccc3)nnn2-c2nonc2N)cc1`, the inhibition is 5.85%.

On to `N#C/C(=C/c1ccc(N2CCCCC2)o1)C(=O)NCCc1c[nH]c2ccccc12`, for which the inhibition is 11.5%.

In the case of `COc1ccc(S(=O)(=O)NCCCc2ccccc2)cc1`, the inhibition is 4.02%.

Consider `Cc1ccc(Cn2nnc3c(=O)[nH]c(C4CCN(S(=O)(=O)/C=C/c5ccccc5)CC4)nc32)cc1`, for which the inhibition is 0.769%.

In the case of `O=C(CC1OC(=O)c2ccccc21)NC1CCCCC1` (stereo not given), the inhibition was 26% (active).

As for `CC(=O)Oc1ccc2c(c1)C(=O)c1ccccc1C2=O`, the inhibition is 6.5%.

In the case of `CCS(=O)(=O)C1=NSC2=NC(=O)/C(=C\c3cc(C)n(-c4cccc(OC)c4)c3C)C(=N)N21`, the inhibition is -8.8%.

Turning to `COc1cc(NS(=O)(=O)c2ccc(NC(=O)c3ccc([N+](=O)[O-])cc3)cc2)ncn1`, the inhibition is 4.65%.

For the compound `CCOc1cc(C=NNC(=O)C(N)=O)cc(Br)c1O`, the inhibition was 13.3%.

For `Cc1ccc(NC(=O)ON=Cc2ccc(F)cc2)cc1`, the inhibition is 5.21%.

As for `CC(OC(=O)c1c(F)cccc1F)C(=O)NCCC1=CCCCC1` (stereo not given), the inhibition is 29% (active).

With `CCN1C[C@@H]2[C@@H]3C(=O)N(Cc4ccccc4)C(=O)[C@@H]3[C@](C)(C1=O)N2C(=O)c1ccc(C(C)(C)C)cc1`, the inhibition was 28.4% (active).

As to `CC[n+]1cc(C)ccc1/C=C/c1ccc(N(C)C)cc1`, the inhibition was 20.6% (active).

`CCOC(=O)N1CCN(C(=O)CNC(=O)Cc2ccc(Cl)cc2)CC1`: the inhibition is 33.3% (active).

As for `C=CCn1c(=C(C#N)c2nnc3n2CCCCC3)sc(=Cc2ccc(Cl)cc2)c1=O`, the inhibition was 8.49%.

As for `O=C1Nc2ccc([N+](=O)[O-])cc2C1=Nc1cccc(CO)c1`, the inhibition is 55.8% (active).

In the case of `COc1cc(NC(=O)COC(=O)c2ccc([N+](=O)[O-])s2)cc(OC)c1OC`, the inhibition is 70.6% (active).

As for `CCOC(=O)c1c(C)[nH]c2c1-c1ccccc1C(=O)C2=O`, the inhibition is 72.6% (active).

On to `N#Cc1c2c(c(-c3ccccc3)[nH]c1=O)CCCC2`, for which the inhibition was -49.7%.

Consider `CCOC(=O)c1cccc(NC(=O)CCOc2ccccc2)c1`, for which the inhibition is 0.512%.

In the case of `CC(C)(C)OC(=O)NCCC(=O)NN=Cc1ccc2nccnc2c1`, the inhibition was 3.74%.

For the compound `CCN1C[C@@H]2[C@@H]3C(=O)N(C)C(=O)[C@@H]3[C@](C)(C1=O)N2C(=O)c1ccccc1`, the inhibition is 1.29%.

Turning to `COc1ccccc1N1CCN(N=C/C=C\c2ccccc2[N+](=O)[O-])CC1`, the inhibition was 7.46%.

Turning to `COC(=O)c1ccccc1-c1ccc(C=NNC(N)=O)o1`, the inhibition is -17.5%.

As for `O=C1c2ccccc2NC(c2ccco2)N1N=Cc1ccco1` (stereo not given), the inhibition was -3.31%.

With `Cc1ccccc1OCC(=O)NN=C1CCOc2c(C)cccc21`, the inhibition is -0.822%.

Regarding `O=C1C(Cl)=C(Oc2ccccc2)C(=O)c2ccccc21`, the inhibition was 73.8% (active).

Consider `COc1nc(Oc2ccc(=O)n(C)n2)nc(N(C)C)n1`, for which the inhibition was 29.8% (active).

As to `O=C1C=C(NS(=O)(=O)c2ccccc2)C(=O)c2ccccc21`, the inhibition was 16.2%.

As to `Cc1cc(=O)oc2c3c(ccc12)OCC3=NN`, the inhibition was -22.9%.

On to `C(=Nn1cnnc1)c1ccc(OCc2cccc3ccccc23)cc1`, for which the inhibition was 2.25%.

Regarding `Cc1ccc(-c2csc(N3CCN(c4cc5c(cc4Cl)nc(-c4ccncc4)n5CCOCCO)CC3)n2)cc1`, the inhibition was -1.15%.

Turning to `CCC(=O)/C=C1\Sc2ccccc2N1CC`, the inhibition is 23.7% (active).

Consider `CC(Oc1cccc(Cl)c1)c1ccnc2nc(N=CN(C)C)nn12` (stereo not given), for which the inhibition was -41%.

In the case of `Cc1cc(C=NO)c(C)n1-c1ccccc1`, the inhibition was -2.23%.

As for `CCOC(=O)CNC(=O)N1c2ccccc2Sc2ccccc21`, the inhibition was 5.96%.

For the compound `Cc1cc(C)n(C(=O)C(C#N)=NNc2cc(Cl)cc(Cl)c2)n1`, the inhibition is 7.62%.

As for `COc1ccc(C(=O)COC(=O)c2ccc([N+](=O)[O-])s2)cc1OC`, the inhibition is 4.79%.

In the case of `O=C(NC(Cc1c[nH]c2ccccc12)C(=O)NN=Cc1ccc(Br)cc1)c1cccs1` (stereo not given), the inhibition is 0.851%.

Regarding `CC(C)COc1ccc(C(=O)OCC(=O)NCCC2=CCCCC2)cc1`, the inhibition was 1.87%.

Turning to `CON=C(C(=O)N[C@@H]1C(=O)N2C(C(=O)O)=C(COC(C)=O)CS[C@H]12)c1csc(N)n1`, the inhibition is 2.25% and 5.96%.

With `O=C(NN=Cc1cccnc1)c1cccc(N2CCCC2=O)c1`, the inhibition was 2.39%.
